Values after ≈ are worked out from the molar mass of the structure shown. Active and inactive are the calls of the source. The rule behind the calls is not given here. Bridge positions count the residues as written; N and C are the ends. Peptide text beside a SMILES is read from it.
How the values were obtained:
[1] = test system: Rattus norvegicus; assay: Decrease in TNF-alpha level in plasma of Escherichia coli serotype 0111:B4 infected Wistar rat at 1 mg/kg, iv administered immediately after LPS challenge; type: functional, organism-based; design: dose 1 mg/kg
Summary of the method: (§1)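 Anaesthetised male Wistar rats (15 per group) given 1.0 mg E. coli 0111:B4 LPS i.p. in 500 μl saline, treated immediately; saline controls. Tail-vein blood sampled into EDTA at 0, 2, 6, 12 and 36 h. Endotoxin by Limulus amebocyte lysate: plasma twofold diluted, heated 5 min at 75°C, read against a 0–0.5 EU/ml standard curve. TNF-α by sandwich ELISA at 450 nm, in duplicate, lower limit 0.05 ng/ml.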

[2] = test system: Escherichia coli; assay: Antibacterial activity against Escherichia coli ATCC 25922 assessed as inhibition of bacterial growth at 4 mg/L; type: functional, organism-based
[3] = test system: Rattus norvegicus; assay: Decrease in endotoxin level in plasma of Escherichia coli serotype 0111:B4 infected Wistar rat at 1 mg/kg, iv administered immediately after LPS challenge; type: functional, organism-based; design: dose 1 mg/kg; summary of the method: as §1
[4] = test system: Rattus norvegicus; assay: Toxicity in Wistar rat assessed as occurrence of adverse events at 1 mg/kg, iv; type: organism-based; design: dose 1 mg/kg, route intravenous; settings: in vivo
Summary of the method: (§2)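 Rats receiving the peptide were watched for local inflammation, anorexia, weight loss, diarrhoea, fever and behavioural change. A separate uninfected group given 1 mg/kg peptide was monitored for temperature, pulse, blood pressure, respiration and oxygenation.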

[5] = test system: Escherichia coli; assay: Antibacterial activity against Escherichia coli ATCC 25922 by CLSI method in presence of tachyplesin 3; type: functional
[6] = test system: Escherichia coli; assay: Antibacterial activity against 1x10^9 CFU Escherichia coli ATCC 25922 infected Wistar rat assessed as rat mortality at 1 mg/kg, iv administered immediately after bacterial challenge measured 72 hrs postinfection (Rvb mortality = 100%); type: functional
[7] = test system: Escherichia coli; assay: Antibacterial activity against Escherichia coli ATCC 25922 assessed as bacterial count after 24 hrs; type: functional
[8] = test system: Escherichia coli; assay: Antibacterial activity against Escherichia coli ATCC 25922 by CLSI method in presence of clarithromycin; type: functional
[9] = test system: Escherichia coli; assay: Antibacterial activity against 1x10^9 CFU Escherichia coli ATCC 25922 infected Wistar rat assessed as rat bacterial count in peritoneal fluid at 1 mg/kg, iv administered immediately after bacterial challenge measured 72 hrs postinfection (Rvb= 8.86 logCFU/ml); type: functional
Summary of the method: (§3)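 Male Wistar rats (3–5 months, 300–400 g) under ketamine/xylazine anaesthesia, inoculated i.p. with 1 × 10^9 CFU log-phase E. coli ATCC 25922 in 1 ml saline. Drug given immediately after challenge; saline controls; 15 rats per group. Survivors killed at end of 72 h. Peritoneal lavage with 10 ml saline, plated on blood agar at 35°C for 48 h, aerobic and anaerobic. Detection limit ≤2 log10 CFU/ml. Mean ± SD.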

[10] = test system: Escherichia coli; assay: Antibacterial activity against 1x10^9 CFU Escherichia coli ATCC 25922 infected Wistar rat assessed as rat mortality at 60 mg/kg, iv administered immediately after bacterial challenge measured 72 hrs postinfection (Rvb mortality = 100%); type: functional
[11] = test system: Escherichia coli; assay: Antibacterial activity against Escherichia coli clinical isolates by CLSI method in presence of 2 mg/L tachyplesin 3; type: functional
Summary of the method: (§4)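 Permeabilisation assay: 1 × 10^5 CFU added to twofold clarithromycin dilutions (1,000–0.5 μg/ml) in Iso-Sensitest broth, with or without peptide. Clarithromycin MIC compared with and without peptide. The lowest peptide level needed for sensitivity to 30 μg/ml clarithromycin was also determined.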

[12] = test system: Escherichia coli; assay: Antibacterial activity against 1x10^9 CFU Escherichia coli ATCC 25922 infected Wistar rat assessed as rat bacterial count in peritoneal fluid at 50 mg/kg, iv administered immediately after bacterial challenge measured 72 hrs postinfection (Rvb= 8.86 logCFU/ml); type: functional; summary of the method: as §3
[13] = test system: Rattus norvegicus; assay: Toxicity in Wistar rat assessed as effect on physiological parameters at 1 mg/kg, iv; type: organism-based; design: dose 1 mg/kg, route intravenous; settings: in vivo; summary of the method: as §2
[14] = test system: Escherichia coli; assay: Antibacterial activity against Escherichia coli ATCC 25922 by CLSI method in presence of 2 mg/L tachyplesin 3; type: functional; summary of the method: as §4
[15] = test system: Escherichia coli; assay: Antibacterial activity against Escherichia coli ATCC 25922 by CLSI method; type: functional
Summary of the method: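 Broth MIC by CLSI (NCCLS M7-A6) dilution method, run in triplicate.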

[16] = test system: Escherichia coli; assay: Antibacterial activity against Escherichia coli by CLSI method in presence of 2 mg/L tachyplesin 3; type: functional, organism-based; summary of the method: as §4

CC[C@H](C)[C@H](NC(=O)CNC(=O)[C@H](CCCNC(=N)N)NC(=O)[C@H](Cc1ccc(O)cc1)NC(=O)[C@H](CS)NC(=O)[C@@H](NC(=O)[C@H](CCCNC(=N)N)NC(=O)[C@H](Cc1ccccc1)NC(=O)[C@H](CS)NC(=O)[C@H](Cc1c[nH]c2ccccc12)NC(=O)[C@@H](N)CCCCN)C(C)C)C(=O)N[C@@H](CS)C(=O)N[C@@H](Cc1ccc(O)cc1)C(=O)N[C@@H](CCCNC(=N)N)C(=O)N[C@@H](CCCCN)C(=O)N[C@@H](CS)C(=O)N[C@@H](CCCNC(=N)N)C(N)=O (H-KWCFRVCYRGICYRKCR-NH2)
Activity [1]: Active
inhibition [2]: Active
Activity [3]: Active

CC[C@H](C)[C@@H]1NC(=O)CNC(=O)[C@H](CCCNC(=N)N)NC(=O)[C@H](Cc2ccc(O)cc2)NC(=O)[C@@H]2CSSC[C@H](NC1=O)C(=O)N[C@@H](Cc1ccc(O)cc1)C(=O)N[C@@H](CCCNC(=N)N)C(=O)N[C@@H](CCCCN)C(=O)N[C@H](C(=O)N[C@@H](CCCNC(=N)N)C(N)=O)CSSC[C@H](NC(=O)[C@H](Cc1c[nH]c3ccccc13)NC(=O)[C@@H](N)CCCCN)C(=O)N[C@@H](Cc1ccccc1)C(=O)N[C@@H](CCCNC(=N)N)C(=O)N[C@@H](C(C)C)C(=O)N2 [TACHYPLESIN III] (H-KWCFRVCYRGICYRKCR-NH2; disulfide 3-16, 7-12)
Activity [4]: Non-toxic
fractional inhibitory concentration index (FICI) [5]: 0.385
Activity [6]: 33.3%
CFU [7]: 5.65 ×10⁶ /ml
fractional inhibitory concentration index (FICI) [8]: 0.385
log10CFU/ml [9]: 4.46

CC[C@H]1OC(=O)[C@H](C)[C@@H](O[C@H]2C[C@@](C)(OC)[C@@H](O)[C@H](C)O2)[C@H](C)[C@@H](O[C@@H]2O[C@H](C)C[C@H](N(C)C)[C@H]2O)[C@](C)(OC)C[C@@H](C)C(=O)[C@H](C)[C@@H](O)[C@]1(C)O [CLARITHROMYCIN]
Activity [10]: 66.6%
MIC [11]: 32 µg/mL
log10CFU/ml [12]: 6.68
Activity [13]: Non-toxic
MIC [14]: 32 µg/mL
MIC [15]: 128 µg/mL (≈ 171 µM)
inhibition [16]: Active

— ChEMBL document CHEMBL1649113, “Efficacy of the combination of tachyplesin III and clarithromycin in rat models of Escherichia coli sepsis” (Antimicrob Agents Chemother, 2008)
